Test results published in ChEMBL document CHEMBL5506013, “Mitochondria-Selective Dicationic Small-Molecule Ligand Targeting G-Quadruplex Structures for Human Colorectal Cancer Therapy” (J Med Chem, 2024).
Active and inactive are the calls of the source. The calls are words filed in the database; no cut-off is given here.

Experiments:
[1] = Toxicity in BALB/c nude mouse assessed as effect on heart at 5 mg/kg, iv measured after 16 hrs post injection by H and E staining based analysis; format: organism-based; conditions: in vivo
[2] = Toxicity in BALB/c nude mouse assessed as change in mean platelet volume at 5 mg/kg, iv administered every two days for 16 days; format: organism-based; conditions: in vivo, 384 h, time 16 day
Method in brief: (§1)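 HCT116 xenograft-bearing male Balb/c nude mice (6/group) dosed iv at 5 mg/kg every two days or with PBS. Whole blood collected at sacrifice on day 16 for hematology parameters.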

[3] = Drug localization in mitochondria of human HCT-116 cells at upto 4 uM incubated for 1 hrs by mito-tracker deep red staining based live cell imaging analysis; format: ADME; conditions: hct-116, 1 h
[4] = Drug localization in nucleus of living human HCT-116 cells assessed as colocalization at 4 uM incubated for 1 hr by Hoechst33342 staining based analysis; format: ADME, subcellular; conditions: hct-116, 1 h
HCT-116 [5] = assay: Downregulation of ND6 protein level in human HCT-116 cells at upto 4 uM incubated for 48 hrs by Western blot analysis; format: functional, cell-based
HCT-116 [6] = assay: Induction of apoptosis in human HCT-116 cells at upto 4 uM measured after 72 hrs by annexin V-BUV396 and 7-AAD staining based flow cytometry analysis (reference value: 2.64%); format: functional; conditions: up to 4 µM
Method in brief: (§2)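 HCT116 cells treated at 0-4 uM for 72 h, stained with Annexin V-BUV396 and 7-AAD, and the apoptotic fraction quantified by flow cytometry.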

HCT-116 [7] = assay: Inhibition of cell proliferation in human HCT-116 cells at 4 uM measured after 7 days by colony formation assay relative to control; format: functional; conditions: HCT-116, 168 h, time 7 day
Method in brief: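 Colony formation: HCT116 cells treated for 7 days at 0, 1, 2 or 4 uM, colonies counted and quantified; mean ± SD.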

HCT-116 [8] = assay: Downregulation of mitochondrial respiratory chain complex II level in human HCT-116 cells at upto 4 uM measured after 48 hrs by Western blot analysis; format: functional, cell-based
HCT-116 [9] = assay: Antitumor activity against human HCT-116 cells xenografted in Balb/c nude mouse model assessed as inhibition of tumor growth at 5 mg/kg, iv administered every two days for 16 days; format: functional, organism-based; conditions: time 16.0 day
Method in brief: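 Male Balb/c nude mice carrying HCT116 xenografts, 6 per group. Dosing was intravenous every two days at 5 mg/kg, with a PBS-injected control group. Body weight and tumour growth were tracked. Tumours were excised and weighed after 16 days.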

[10] = Drug localization in human HCT-116 cells by measuring red foci at 4 uM incubated for 1 hr in presence of FCCP by hoechst33342 staining based analysis; format: ADME, cell-based; conditions: hct-116, 1 h
Method in brief: (§3)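 Pretreatment of live HCT116 cells: FCCP 1 uM for 20 min, cyclosporin A 1 uM for 24 h, DMOG 100 uM for 24 h, or MitoPDS at several concentrations for 3 h (applied after dye loading). Cells loaded with ligand 4 uM (excitation 488 nm) for 1 h and Hoechst33342 1 uM for 30 min. Red foci counted by confocal imaging in 100 cells. Mean ± SEM, t test.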

DNA = assay: Binding affinity to SS19 DNA (non-G4 DNA) (unknown origin) assessed as increase in fluorescence intensity by fluorescence spectrophotometric analysis; format: nucleic-acid assay
Method in brief: (§4)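 Oligonucleotides were pre-annealed at 95 °C for 10 min, then cooled slowly. Ligand (5 uM) was mixed with 20 uM DNA in buffer. Emission was collected over 550–800 nm, and enhancement was taken at 650 nm as F/F0.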

Quadruplex DNA [11] = assay: Binding affinity to Mito 78 G4 DNA (unknown origin) assessed as increase in CD signal at 5 uM at 290 nMby circular dichroism spectroscopic analysis; format: nucleic-acid assay
Quadruplex DNA [12] = assay: Binding affinity to mito 78 G4 DNA (unknown origin) assessed as dissociation constant measured upto 450 secs by surface plasmon resonance assay; format: nucleic-acid assay
Quadruplex DNA [13] = assay: Binding affinity to mito 0.5-15 G4 DNA (unknown origin) assessed as increase in fluorescence intensity by fluorescence spectrophotometric analysis; format: nucleic-acid assay; method in brief: as §4
HCT-116 [14] = assay: Downregulation of ND3 mRNA level in human HCT-116 cells at 0 to 4 uM measured after 48 hrs by qRT-PCR analysis; format: functional, cell-based; conditions: dose 0-4 µM
HCT-116 [15] = assay: Downregulation of COX3 protein level in human HCT-116 cells at upto 4 uM incubated for 48 hrs by Western blot analysis; format: functional, cell-based
PANC-1 = assay: Antiproliferative activity against human PANC-1 cells measured after 48 hrs by MTT assay; format: functional, cell-based; conditions: PANC-1, 48 h
Method in brief: (§5)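 Cells exposed to the ligands for 48 h. Viability was read by MTT, and the IC50 was derived from the response.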

HCT-116 [16] = assay: Induction of apoptosis in human HCT-116 cells measured after 72 hrs by annexin V-BUV396 and 7-AAD staining based flow cytometry analysis; format: functional, cell-based; conditions: dose <= 4.0 µM; method in brief: as §2
Quadruplex DNA [17] = assay: Binding affinity to Mito 29 G4 DNA (unknown origin) assessed as change in melting temperature at 5 uM by circular dichroism spectroscopic analysis; format: nucleic-acid assay
[18] = Antiproliferative activity against human HFF-1 cells measured after 48 hrs by MTT assay; format: toxicity, cell-based; conditions: HFF-1 cells; method in brief: as §5
HCT-116 [19] = assay: Downregulation of mitochondrial respiratory chain complex-IV level in human HCT-116 cells at upto 4 uM measured after 48 hrs by Western blot analysis; format: functional, cell-based
HCT-116 [20] = assay: Induction of DNA damage in human HCT-116 assessed as increase in gammaH2AX level at upto 4 uM incubated for 72 hrs by Western blot analysis; format: functional, cell-based
Method in brief: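 HCT116 cells treated with ligand at 0-4 uM for 72 h. Lysates immunoblotted for Lamin B1, p53, p21, p16, gamma-H2A.x, caspase-3 and cleaved caspase-3, with beta-actin as loading control.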

HCT-116 [21] = assay: Downregulation of Ki67 expression level in human HCT-116 cells at upto 4 uM measured after 72 hrs by immunofluorescence analysis; format: functional, cell-based
Method in brief: (§6)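 HCT116 cells treated with ligand at 0-4 uM for 72 h. Lamin B1 and Ki67 imaged by immunofluorescence (excitation 635 nm), or lamin B1 probed on Western blot with β-actin as loading control.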

HCT-116 [22] = assay: Induction of mitochondrial permeability transition pore opening in human HCT-116 cells measured after 48 hrs by calcein-AM staining based assay; format: functional, cell-based; conditions: dose <= 4.0 µM
HeLa = assay: Antiproliferative activity against human HeLa cells measured after 48 hrs by MTT assay; format: functional, cell-based; method in brief: as §5
[23] = Toxicity in BALB/c nude mouse assessed as change in white blood cell count at 5 mg/kg, iv administered every two days for 16 days; format: organism-based; conditions: in vivo, 384 h, time 16 day; method in brief: as §1
Quadruplex DNA [24] = assay: Binding affinity to mito 55 G4 DNA (unknown origin) assessed as dissociation constant measured upto 450 secs by surface plasmon resonance assay; format: nucleic-acid assay
Method in brief: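 Surface plasmon resonance in buffer at 25 °C. Four G4-mtDNAs (Mito 78, Mito 55, Mito 29, Mito 0.5-16) and the hairpin HP19 served as substrates. Kd was derived from the sensorgrams.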

Quadruplex DNA [25] = assay: Binding affinity to mito 0.5-15 G4 DNA (unknown origin) assessed as dissociation constant measured upto 150 secs by isothermal titration calorimetry assay; format: nucleic-acid assay
HCT-116 [26] = assay: Downregulation of lamin B1 level in human HCT-116 cells measured after 72 hrs by Western blot analysis; format: functional, cell-based; conditions: dose <= 4.0 µM; method in brief: as §6
[27] = Drug localization in human HCT-116 cells by measuring red foci at 4 uM incubated for 1 hr in presence of DMOG by hoechst33342 staining based analysis; format: ADME, cell-based; conditions: hct-116, 1 h; method in brief: as §3

Drug uptake [3]: Active | Drug uptake [4]: Not Active | Drug uptake [10]: Not Active | Activity (DNA): inactive | Activity (Quadruplex DNA [11]): Active | Kd (Quadruplex DNA [12]): 0.04 µM | Activity (Quadruplex DNA [13]): Active | IC50 (PANC-1): 24.8 µM | ΔTm (Quadruplex DNA [17]): 3.6 °C | IC50 (HeLa): 23.5 µM | Kd (Quadruplex DNA [24]): 0.17 µM | Kd (Quadruplex DNA [25]): 0.06 µM | Drug uptake [27]: Not Active
Structure (SMILES): C(=C\c1ccc2ccccc2[n+]1CCCCCCCC[n+]1c(/C=C/c2ccc(N3CCCCC3)cc2)ccc2ccccc21)/c1ccc(N2CCCCC2)cc1.[I-].[I-]
Activity [1]: Non-Toxic | Activity [2]: Non-Toxic | Activity (HCT-116 [5]): Active | Activity (HCT-116 [6]): 27.4% | inhibition at 4 µM (HCT-116 [7]): 100% | Activity (HCT-116 [8]): Active | Activity (HCT-116 [9]): Active | Activity (HCT-116 [14]): Active | Activity (HCT-116 [15]): Active | Activity (HCT-116 [16]): Dose-Dependent Effect | IC50 at 48 h [18]: 32.7 µM | Activity (HCT-116 [19]): Active | Activity (HCT-116 [20]): Active | Activity (HCT-116 [21]): Active | Activity (HCT-116 [22]): Dose-Dependent Effect | Activity [23]: Non-Toxic | Activity (HCT-116 [26]): Dose-Dependent Effect
